Neddylation inh: inhibitors of cullin neddylation, primary screen, biochemical, TR-FRET, uHTS, NAE and Ubc12; AID 651699, 2012; 0.58% of 360,000 active; NEDD8-conjugating enzyme Ubc12 (Homo sapiens) + NEDD8-activating enzyme E1 regulatory …; calls only at 25 µM; in the data active means inhibition above about 36%
RAD54 inh: inhibitors of human RAD54 branch migration, primary screen, biochemical, fluorescence, single point; DNA repair and recombination protein RAD54-like (Homo sapiens), Q92698; RAD54 Holliday junction branch migration, FAM/BHQ fluorescence; inhibition, % at 10.4 µM; 0.14% of 360,000 active; AID 602329, 2012;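 active means mean normalized replicate activity at least 40 and at least half of replicates scoring 40 or more; inconclusive means only one of the two criteria met; inactive means mean below 40 and under half of replicates reaching 40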;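 further: inhibitors cause a drop in the FAM fluorescence signal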
Target sequence (Q92698 whole entry, looked up): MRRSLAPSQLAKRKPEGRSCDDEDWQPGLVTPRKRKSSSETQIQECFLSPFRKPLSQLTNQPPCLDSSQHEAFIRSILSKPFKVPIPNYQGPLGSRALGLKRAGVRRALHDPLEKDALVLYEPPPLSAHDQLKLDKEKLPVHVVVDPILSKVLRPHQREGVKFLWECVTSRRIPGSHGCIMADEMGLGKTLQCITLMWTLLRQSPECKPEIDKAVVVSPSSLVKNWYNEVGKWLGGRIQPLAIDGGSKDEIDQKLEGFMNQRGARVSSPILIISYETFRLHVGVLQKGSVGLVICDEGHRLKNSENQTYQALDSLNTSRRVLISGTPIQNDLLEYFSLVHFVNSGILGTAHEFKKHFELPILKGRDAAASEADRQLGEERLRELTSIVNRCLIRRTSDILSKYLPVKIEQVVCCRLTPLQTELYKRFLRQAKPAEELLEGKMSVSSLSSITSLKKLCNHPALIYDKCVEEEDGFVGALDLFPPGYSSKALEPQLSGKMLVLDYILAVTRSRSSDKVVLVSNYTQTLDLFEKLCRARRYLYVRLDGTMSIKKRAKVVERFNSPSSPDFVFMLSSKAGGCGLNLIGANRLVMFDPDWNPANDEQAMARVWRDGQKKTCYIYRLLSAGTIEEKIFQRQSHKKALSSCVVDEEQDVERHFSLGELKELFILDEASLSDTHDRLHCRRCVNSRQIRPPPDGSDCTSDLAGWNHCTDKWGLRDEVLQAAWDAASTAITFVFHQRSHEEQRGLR
UBC13 inh: UBC13 polyubiquitin chain formation inhibitors, primary screen, biochemical, TR-FRET, uHTS; Ubiquitin-conjugating enzyme E2 N (Homo sapiens), P61088; inhibition, % at 20 µM; 0.47% of 330,000 active; AID 485273, 2010; in the data active means inhibition above about 45%, passing the limit was not always enough; inconclusive means no clear call, values can overlap the other calls
Apaf-1 inh: inhibitors of human Apaf-1 apoptosome, primary screen, biochemical, DEVD-Rh110 fluorescence, uHTS | inhibition, % at 20 µM | Apoptotic protease-activating factor 1 (Homo sapiens), O14727 | 0.71% of 330,000 active | reconstituted apoptosome caspase-3 activity; active means inhibition of at least 40% at 20 µM
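Material: biochemical Apaf-1 apoptosome reconstitution. Medium: Hepes buffer, pH 7.5. Also added: cytochrome c activation, bis-DEVD rhodamine 110 substrate. Timing: 30 min compound preincubation, 50 min activation, room temperature. Measured by: rhodamine 110 fluorescence at Ex 480/Em 540 nm.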
DNA FID counter: compounds displacing fluorescent DNA intercalator, primary screen, artefact control for HCV NS3 helicase inhibitor project, biochemical, FID fluorescence; DNA fluorescent intercalator displacement; inhibition, % at 7.9 µM; 0.17% of 290,000 active; in the data active means inhibition above about 37%;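 further: higher means more ethidium bromide displaced from hairpin DNA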
RAD52 inh: RAD52 DNA annealing inhibitors, primary screen, biochemical, FRET, single point, set 2. DNA repair protein RAD52 homolog (Homo sapiens), P43351. recombinant RAD52 DNA annealing, FRET fluorescence. AID 651710, 2012. 0.46% of 360,000 active. inhibition, % at 18.7 µM;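 active means every replicate showing at least 50% inhibition; inconclusive means mean inhibition at least 50% but not in every replicate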
Numbers stand for hits; . = inactive; ? = inconclusive; / = not tested or not shown; + = active, no number; ! = a repeat was not active. Only some compounds are listed: those with a hit (about 1.6% of all), similar ones and a draw of the others.

SMILES | Neddylation inh | RAD54 inh | UBC13 inh | Apaf-1 inh | DNA FID counter | RAD52 inh
CC(C)NC1=C(Cl)C(=O)c2ccccc2C1=O | . | . | . | 63 | . | /
CCCCn1c(NC(=O)c2ccc(F)cc2)c(C#N)c2nc3ccccc3nc21 | / | / | . | 95 | / | /
C[C@@H]1CN([C@@H](C)CO)S(=O)(=O)c2ccc(C#Cc3cccc(F)c3)cc2O[C@H]1CN(C)C | / | . | / | / | / | 51
COc1ccc(-n2c(N)c(C(=O)NCc3ccco3)c3nc4ccccc4nc32)cc1 | / | / | . | . | . | /
Cc1c(OCC(=O)NC2CC(C)(C)NC(C)(C)C2)ccc2c3c(c(=O)oc12)CCC3 | . | . | . | . | 39 | .
C[C@H](CO)N1C[C@H](C)[C@H](CN(C)Cc2ccc3c(c2)OCO3)OCCCC[C@H](C)Oc2ccc(NS(=O)(=O)c3ccc(Cl)cc3)cc2C1=O | / | . | / | / | / | 63
CNCCCOc1ccc(C(C)(C)c2ccccc2)cc1 | / | / | / | / | . | /
CCCNC(=O)C[C@H]1C[C@H]2c3cc(NC(=O)C4CCC4)ccc3O[C@H]2[C@@H](CO)O1 | / | . | / | / | / | .
CC1=C(C#N)C(=O)N(C2CCS(=O)(=O)C2)C(=O)/C1=C\c1ccco1 (stereo not given) | / | / | ? | 54.2 | . | /
COc1cc(C2CC(=O)Nc3ccccc3S2)cc(OC)c1OC (stereo not given) | . | . | . | . | 89 | .
C[C@@H]1CCCCO[C@@H](CN(C)C)[C@@H](C)CN([C@H](C)CO)C(=O)c2cc(NC(=O)Nc3ccc(C(F)(F)F)cc3)ccc2O1 | / | . | / | / | / | 54
Nc1nn2c(-c3ccccc3)cc(=O)[nH]c2c1N=Nc1ccc(O)cc1 | . | . | . | 41 | . | .
O=C(Nc1cc(Cl)ccc1C(=O)O)c1ccc(CN2C(=O)c3ccccc3C2=O)cc1 | . | . | / | / | 39.5 | .
COc1cccc(C(c2c(NC(=O)c3ccco3)sc(C)c2C)N2CCOCC2)c1 (stereo not given) | + | . | . | . | / | .
COCCCNC(=O)C[C@H]1C[C@H](C(=O)N2CCCCC2)[C@@]2(CCc3ccccc3)c3[nH]c4cc(-c5ccco5)ccc4c3CCN2C1=O | / | . | / | . | / | .
COc1ccc(C(=O)NC(=S)NNC(=O)c2ccccc2C)cc1 | + | . | . | . | / | .
CC(=O)Oc1ccc2occ(-c3ccccc3)c2c1 | . | . | . | . | . | .
COc1ccc(-c2ccc(C3[C@@H]4CN(Cc5cccc(OC)c5)C[C@H]3N4)cc2)cc1 (stereo not given in full) | / | / | / | / | / | 67
CN(C)c1ccc2c(c1)[C@H]1C[C@H](CC(=O)NCCN3CCCCC3)O[C@@H](CO)[C@H]1O2 | / | 53 | / | / | / | .
CN1C(=O)c2cc(NC(=O)c3cccs3)ccc2OC[C@@H]2O[C@@H](CC(=O)NCC(F)(F)F)CC[C@H]21 | / | . | / | / | / | .
CCCNC(=O)N1CC2(CN(C(=O)COC)C2)c2c(n(C)c3cc(OC)ccc23)[C@@H]1CO | / | / | / | / | / | .
COc1ccc(NC(=O)Nc2ccc3c(c2)C(=O)N([C@H](C)CO)C[C@@H](C)[C@@H](CN(C)S(C)(=O)=O)O3)cc1 | / | . | / | / | / | .
CN(C)CC(=O)Nc1ccc2c(c1)[C@H]1C[C@H](CC(=O)NCCN3CCCCC3)O[C@H](CO)[C@H]1O2 | / | . | / | / | / | .
COc1cc2[nH]c(C(=O)NN)c(N)c2cc1OC | / | / | . | 48.1 | . | /
COc1ccc(CCNC(=O)c2cc3c(=O)n4ccccc4nc3n(CCCN3CCOCC3)c2=N)cc1 | . | . | . | . | 48 | .
SMILES | Neddylation inh | RAD54 inh | UBC13 inh | Apaf-1 inh | DNA FID counter | RAD52 inh
Cc1cc(Br)ccc1OCCNCc1ccccc1 | . | . | . | . | 37.5 | .
CCN(CC)c1ccc2nc3ccccc3[n+](CC)c2c1 | . | 54 | . | . | . | /
COc1ccc(CCn2c(=N)c(C(=O)NCCN3CCOCC3)cc3c(=O)n4ccccc4nc32)cc1OC | . | ? | . | . | 44 | .
Cc1coc2c1C(=O)C(=O)c1c-2ccc2c(C)cccc12 | . | . | . | 96 | / | /
CO[C@H]1CN(C)C(=O)c2ccc(NC(=O)C3CC3)cc2OC[C@H](C)N(Cc2cc(F)ccc2F)C[C@H]1C | / | . | / | / | / | .
Cc1cc(C(=O)Nc2cccc3c2O[C@H](CN(C)S(C)(=O)=O)[C@@H](C)CN([C@@H](C)CO)C3=O)n(C)n1 | / | . | / | / | / | .
COCCNC(=O)C1CCCN(S(=O)(=O)c2c(C)noc2/C=C/c2cccs2)C1 (stereo not given) | . | / | . | . | . | .
COc1ccc(NC(=O)N2[C@@H]3CNC[C@H]2C3c2ccc(-c3ccc(F)cc3)cc2)cc1 (stereo not given in full) | / | / | / | / | / | 57
C/C=C/c1ccc2c(c1)[C@H]1[C@H](CCN1S(=O)(=O)c1ccc(C)cc1)[C@H](CO)N2 | / | . | / | / | / | .
CO[C@@H]1CN(C)C(=O)c2cc(NC(=O)CC(F)(F)F)ccc2OC[C@H](C)N(C(=O)C2CCOCC2)C[C@H]1C | / | / | / | / | / | .
CCCN1[C@@H]2c3cccc(=O)n3C[C@H]1[C@H](CO)[C@H]2C(=O)N[C@H](C)c1ccccc1 | / | / | / | / | / | .
CCN1CCN(c2ccc(S(=O)(=O)N3CCCCC3)cc2NC(=O)/C=C/c2cccc(OC)c2OC)CC1 | . | . | . | . | 38 | .
C[C@H](NC(=O)C[C@H]1C[C@@H]2c3cc(NC(=O)NC4CCCCC4)ccc3O[C@@H]2[C@H](CO)O1)c1ccccc1 | / | . | / | / | / | .
N#CCCN(C(=O)COC(=O)C12CC3CC(CC(O)(C3)C1)C2)c1ccc(F)cc1 | . | . | . | 43 | / | .
FC(F)C(F)(F)Oc1cccc(Nc2nccn3c(-c4ccc5ccccc5c4)cnc23)c1 | / | . | / | / | / | .
COc1ccc2c3c(n(C)c2c1)[C@@H](CO)N(C(=O)c1ccccc1)CC31CCN(C(C)=O)CC1 | / | / | / | / | / | .
COc1cccc(CN2C[C@@H]3N[C@H](C2)C3c2ccc(-c3ccccc3F)cc2)c1 (stereo not given in full) | / | / | / | / | / | 64!
C[C@H](CO)N1C[C@H](C)[C@H](CN(C)Cc2ccccc2)OCCCC[C@H](C)Oc2ccc(NS(=O)(=O)c3ccc(F)cc3)cc2C1=O | / | . | / | / | / | 77.1
C[C@H](NC(=O)C[C@@H]1CC[C@@H]2[C@H](COC[C@H](O)CN2C(=O)Nc2cc(Cl)cc(Cl)c2)O1)c1ccccc1 | / | . | / | / | / | .
CCCCN(Cc1ccccc1)c1ncnc2nc[nH]c12 | . | . | 46.9 | . | . | /
Cc1ccc(SCc2cc(-c3ccc(Cl)cc3)no2)cc1 | . | / | . | 78.3 | . | /
C[C@@H]1CCCCO[C@@H](CN(C)Cc2ccccc2)[C@H](C)CN([C@H](C)CO)C(=O)c2cc(NS(=O)(=O)c3ccc(Cl)cc3)ccc2O1 | / | . | / | / | / | 60.6

Assay outcomes: PubChem BioAssay, several laboratories
